Reference: ChEMBL document CHEMBL4765234 (J Med Chem, 2016)

How the values were obtained:
[1] = Elimination half-life in dog plasma at 5 mg/kg, po or 1 mg/kg, iv by LC/MS/MS analysis; type: ADME, organism-based, Canis lupus familiaris
Outline: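 Dosing was oral and intravenous in mice, rats or beagle dogs. Blood was drawn at set time points into EDTA and processed to plasma. Plasma was assayed by LC/MS/MS. Clearance, Cmax and terminal half-life were derived by noncompartmental analysis.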

[2] = Drug metabolism in rat hepatocytes assessed as O-dealkylation by measuring 4-((2,3-dihydrospiro[indene-1,4'-piperidine]-1'-yl)methyl)benzoic acid metabolite formation by LC-MS/MS analysis; type: ADME, cell-based, Hepatocyte
[3] = Oral bioavailability in rat at 10 mg/kg by LC/MS/MS analysis; type: ADME, organism-based; settings: in vivo
Outline: (§1)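 Mice, rats and beagle dogs dosed; blood drawn at set times into EDTA, processed to plasma and assayed by LC/MS/MS. Parameters (clearance, Vdss, terminal half-life, Cmax, Tmax, oral bioavailability) derived by noncompartmental analysis.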

[4] = Elimination half-life in mouse plasma at 10 mg/kg, po or 1 mg/kg, iv by LC/MS/MS analysis; settings: read-out: beta t1/2 (converted)
[5] = Tmax in mouse at 10 mg/kg, po or 1 mg/kg, iv by LC/MS/MS analysis; type: ADME, organism-based; settings: in vivo; outline: as §1
[6] = Volume of distribution at steady state in rat at 10 mg/kg, po or 3 mg/kg, iv by LC/MS/MS analysis; type: ADME, organism-based; settings: in vivo, read-out: Vdss; outline: as §1
[7] = Half-life in mouse at 10 mg/kg, po or 1 mg/kg, iv by LC/MS/MS analysis; type: ADME, organism-based; settings: in vivo; outline: as §1
[8] = Volume of distribution at steady state in mouse at 10 mg/kg, po or 1 mg/kg, iv by LC/MS/MS analysis; type: ADME, organism-based; settings: in vivo, read-out: Vdss; outline: as §1
[9] = Drug metabolism in dog plasma assessed as O-dealkylation metabolite formation by LC-MS/MS analysis; type: ADME, cell-free, Canis lupus familiaris
[10] = Half-life in dog at 5 mg/kg, po or 1 mg/kg, iv by LC/MS/MS analysis; type: ADME, organism-based, Canis lupus familiaris; settings: in vivo; outline: as §1
[11] = Half-life in rat at 10 mg/kg, po or 3 mg/kg, iv by LC/MS/MS analysis; type: ADME, organism-based; settings: in vivo; outline: as §1
[12] = Oral bioavailability in mouse at 10 mg/kg by LC/MS/MS analysis; type: ADME, organism-based; settings: in vivo; outline: as §1
[13] = Tmax in rat at 10 mg/kg, po or 3 mg/kg, iv by LC/MS/MS analysis; type: ADME, organism-based; settings: in vivo; outline: as §1
[14] = Oral bioavailability in dog at 5 mg/kg by LC/MS/MS analysis; type: ADME, organism-based, Canis lupus familiaris; settings: in vivo; outline: as §1
[15] = Cmax in type 2 diabetic mellitus human at 540 mg, po administered as single dose; type: ADME, organism-based; design: route oral, dose 540 mg; settings: in vivo
Outline: (§2)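 Type 2 diabetic subjects each received a single oral dose. Plasma drug levels were followed over time. Parameters were derived by noncompartmental analysis and reported as geometric means with CV%. CL/F is apparent total clearance and Vz/F is apparent terminal-phase volume.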

[16] = Half life in type 2 diabetic mellitus human at 1080 mg, po administered as single dose; type: ADME, organism-based; settings: in vivo; outline: as §2
[17] = Apparent clearance in type 2 diabetic mellitus human at 540 mg, po administered as single dose; type: ADME, organism-based; settings: in vivo; outline: as §2
[18] = Tmax in type 2 diabetic mellitus human at 1080 mg, po administered as single dose; type: ADME, organism-based; settings: in vivo
Outline: (§3)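 Single oral dose given to type 2 diabetic subjects; plasma drug levels followed over time. Cmax, Tmax, terminal half-life, AUC(0−∞), CL/F and Vz/F obtained by noncompartmental analysis and reported as geometric means with CV%.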

[19] = Tmax in type 2 diabetic mellitus human at 540 mg, po administered as single dose; type: ADME, organism-based; settings: in vivo; outline: as §3
[20] = Tmax in type 2 diabetic mellitus human at 270 mg, po administered as single dose; type: ADME, organism-based; settings: in vivo; outline: as §3
[21] = Cmax in type 2 diabetic mellitus human at 270 mg, po administered as single dose; type: ADME, organism-based; design: route oral, dose 270 mg; settings: in vivo; outline: as §2
[22] = Drug metabolism in dog hepatocytes assessed as demethylation by LC-MS/MS analysis; type: ADME, cell-based, Canis lupus familiaris, Hepatocyte
[23] = AUC in hyperglycemic Balb/c mouse plasma at […] measured upto 60 mins; type: ADME, organism-based
[24] = AUC in hyperglycemic Balb/c mouse plasma at 3.67 mg/kg measured upto 60 mins; type: ADME, organism-based; design: dose 3.67 mg/kg, time <=60
[25] = Drug distribution in C57BL/6 mouse plasma at 3 microg/kg, iv administered as single dose observed at 20 to 40 mins by LC-MS/MS analysis; type: ADME, organism-based; settings: in vivo, 0.003 mg/kg, time 20-40 min, dose 3 µg/kg
Outline: (§4)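 Tracer microdose study in fed male C57BL/6 mice: single 3 μg/kg IV dose in 25% HP-BCD. Mice were killed by cervical dislocation, and spleen, ascending colon, skeletal muscle and plasma were sampled at 20 and 40 min.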

[26] = Drug distribution in C57BL/6 mouse skeletal muscle at 3 microg/kg, iv administered as single dose observed at 20 to 40 mins by LC-MS/MS analysis; type: ADME, organism-based, Skeletal muscle tissue; settings: in vivo, 0.003 mg/kg, time 20-40 min, dose 3 µg/kg; outline: as §4
[27] = Drug distribution in C57BL/6 mouse colon at 3 microg/kg, iv administered as single dose observed at 20 to 40 mins by LC-MS/MS analysis; type: ADME, organism-based; settings: in vivo, 0.003 mg/kg, time 20-40 min, dose 3 µg/kg; outline: as §4
[28] = AUC in hyperglycemic Balb/c mouse plasma at 5.6 mg/kg measured upto 60 mins; type: ADME, organism-based; design: dose 5.6 mg/kg, time <=60
[29] = Drug metabolism in dog urine assessed as N-dealkylation by LC-MS/MS analysis; type: ADME, tissue-based, Canis lupus familiaris
[30] = Drug metabolism in mouse hepatocytes assessed as N-dealkylation by LC-MS/MS analysis; type: ADME, cell-based, Hepatocyte

Compound: CC#C[C@@H](CC(=O)O)c1ccc(OCc2ccc(CN3CCC4(C=Cc5ccccc54)CC3)cc2)cc1 [LY2881835]
- half-life [1]: 5.05 h
- Drug metabolism [2]: Metabolite_Detected
- bioavailability [3]: 71%
- half-life [4]: 2 h
- Tmax [5]: 0.5 h
- Vd [6]: 0.4 L/kg
- half-life [7]: 2.1 h
- Vd [8]: 1.4 L/kg
- Drug metabolism [9]: Metabolite_Detected
- half-life [10]: 5.05 h
- half-life [11]: 2.1 h
- bioavailability [12]: 64%
- Tmax [13]: 0.25 h
- bioavailability [14]: 74%

Compound: CC#C[C@@H](CC(=O)O)c1ccc(OCc2ccc(CN3CCCc4cccc(OC)c43)s2)cc1
- Cmax [15]: 3780 ng/mL
- half-life [16]: 22.4 h
- CL/F [17]: 217 mL/min
- Tmax [18]: 4 h
- Tmax [19]: 4 h
- Tmax [20]: 2.75 h
- Cmax [21]: 2000 ng/mL
- Drug metabolism [22]: Metabolite_Detected

Compound: CC#C[C@@H](CC(=O)O)c1ccc(OCc2ccc(CN3CCC4(CC3)CN(C)c3ccccc34)cc2)cc1
- AUC at 1 h [23]: 1030 ng·h/mL

Compound: CC#C[C@@H](CC(=O)O)c1ccc(OCc2ccc(CN3CCC4(C=Cc5ccccc54)CC3)s2)cc1
- AUC at 1 h [24]: 1060 ng·h/mL
- Drug uptake [25]: Active
- Drug uptake [26]: Active
- Drug uptake [27]: Active

Compound: CC#C[C@@H](CC(=O)O)c1ccc(OCc2ccc(CN3CCC4(CCc5ccccc54)CC3)s2)cc1
- AUC at 1 h [28]: 898 ng·h/mL
- Drug metabolism [29]: Metabolite_Detected
- Drug metabolism [30]: Metabolite_Detected
